Source: ChEMBL document CHEMBL4665645, “Role of the NMDA Receptor in the Antitumor Activity of Chiral 1,4-Dioxane Ligands in MCF-7 and SKBR3 Breast Cancer Cells” (ACS Med Chem Lett, 2019)
Active and inactive are the calls of the source.

How the values were obtained:
[1] = tested on: MCF7; experiment: Cytotoxicity against siNMDA receptor transfected human MCF7 cells assessed as reduction in cell viability after 48 hrs by SRB assay; format: functional
Summary of the method: (§1)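 GluN1 subunit knocked down by siNMDA R transfection, confirmed by qRT-PCR and Western blot; compared with untransfected cells. SRB viability read after 48 h exposure to a range of concentrations. Mean ± SE of three separate experiments.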

[2] = tested on: MCF7; experiment: Induction of apoptosis in human MCF7 cells transfected with siNMDA receptor after 72 hrs by Annexin V-FITC/propidium iodide staining-based flow cytometric analysis; format: functional, cell-based
[3] = tested on: MCF7; experiment: Induction of apoptosis in human MCF7 cells transfected with siNMDA receptor assessed as active caspase-3 level incubated for 72 hrs by Western blot analysis; format: functional, cell-based
Summary of the method: (§2)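 Cells transfected with siNMDA R (GluN1) or left untransfected, then treated 72 h (MCF-7 100 μM, SKBR3 25 μM) or left untreated. Cleaved caspase-3 detected by immunoblot; densitometry normalised to GAPDH; p < 0.01 threshold.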

[4] = Apparent permeability in human Caco2 cells; format: ADME, cell-based; conditions: caco-2
[5] = tested on: SK-BR-3; experiment: Cytotoxicity against siNMDA receptor transfected human SK-BR-3 cells assessed as reduction in cell viability after 48 hrs by SRB assay; format: functional; summary of the method: as §1
[6] = tested on: SK-BR-3; experiment: Induction of apoptosis in human SK-BR-3 cells transfected with siNMDA receptor after 72 hrs by Annexin V-FITC/propidium iodide staining-based flow cytometric analysis; format: functional, cell-based
[7] = Metabolic stability in human liver microsomes; format: ADME, Microsome
[8] = tested on: SK-BR-3; experiment: Cytotoxicity against human SK-BR-3 cells assessed as reduction in cell viability incubated for 48 hrs by SRB assay; format: functional
Summary of the method: (§3)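 Followed the NCI SRB protocol: cells exposed 48 h to a range of concentrations. GI50 is the concentration giving 50% net growth inhibition; TGI is 100% growth inhibition; LC50 kills 50% of initial cells. Mean ± SE of three separate experiments.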

[9] = tested on: SK-BR-3; experiment: Induction of apoptosis in human SK-BR-3 cells transfected with siNMDA receptor assessed as active caspase-3 level incubated for 72 hrs by Western blot analysis; format: functional, cell-based; summary of the method: as §2
[10] = tested on: MCF7; experiment: Cytotoxicity against human MCF7 cells assessed as reduction in cell viability after 48 hrs by SRB assay; format: functional; summary of the method: as §3
[11] = Displacement of [3H]-(+)-MK-801 from PCP binding site of NMDA receptor in pig brain cortex membranes after 120 mins by scintillation counting analysis; format: cell membranes, Sus scrofa, Cerebral cortex, Membrane
[12] = tested on: MCF7; experiment: Induction of apoptosis in human MCF7 cells after 48 to 72 hrs by AnnexinV-FITC/PI staining based flow cytometric analysis; format: functional, cell-based; conditions: time hrs 48-72
[13] = tested on: MCF7; experiment: Induction of apoptosis in human MCF7 cells transfected with siNMDA receptor assessed as necrotic cells at 100 uM after 72 hrs by Annexin V-FITC/propidium iodide staining-based flow cytometric analysis (reference value: 3 %); format: functional
[14] = tested on: MCF7; experiment: Induction of apoptosis in human MCF7 cells assessed as early apoptotic cells at 100 uM after 72 hrs by Annexin V-FITC/propidium iodide staining-based flow cytometric analysis (reference value: 2 to 13 %); format: functional
[15] = tested on: MCF7; experiment: Induction of apoptosis in human MCF7 cells assessed as late apoptotic cells at 100 uM after 72 hrs by Annexin V-FITC/propidium iodide staining-based flow cytometric analysis (reference value: 1 to 2 %); format: functional
[16] = tested on: SK-BR-3; experiment: Induction of apoptosis in human SK-BR-3 cells transfected with siNMDA receptor assessed as late apoptotic cells at 25 uM after 72 hrs by Annexin V-FITC/propidium iodide staining-based flow cytometric analysis (reference value: 2 %); format: functional
[17] = tested on: MCF7; experiment: Induction of ROS generation in human MCF7 cells at 100 uM pretreated for 1 hr with ROS scavenger, NAC followed by compound addition and measured after 72 hrs by DCFDA staining-based flow cytometric analysis; format: functional, cell-based
Summary of the method: (§4)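 MCF-7 treated at 100 μM, SKBR3 at 25 μM, for 24, 48 and 72 h, alone or after NAC (10 mM) pretreatment. ROS measured by DCFDA staining and flow cytometry. Significance set at p < 0.01 vs untreated or vs treated-alone cells.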

[18] = tested on: MCF7; experiment: Induction of apoptosis in human MCF7 cells assessed as late apoptotic cells at 100 uM after 48 hrs by Annexin V-FITC/propidium iodide staining-based flow cytometric analysis (reference value: 2 %); format: functional
[19] = tested on: SK-BR-3; experiment: Induction of apoptosis in human SK-BR-3 cells at 25 uM by AnnexinV-FITC/PI staining based flow cytometric analysis; format: functional, cell-based; conditions: time hrs 48-72, TDE = time-dependent effect
[20] = tested on: SK-BR-3; experiment: Induction of apoptosis in human SK-BR-3 cells assessed as fold increase in cleavage of pro-caspase 3 at 25 uM incubated for 72 hrs by Western blot analysis relative to control; format: functional
Summary of the method: (§5)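 Caspase-3 immunoblot after 72 h treatment (MCF-7 100 μM, SKBR3 25 μM), tracking procaspase-3 cleavage to the active form. Densitometry normalised to GAPDH loading control.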

[21] = tested on: SK-BR-3; experiment: Induction of ROS generation in human SK-BR-3 cells at 25 uM pretreated for 1 hr with ROS scavenger, NAC followed by compound addition and measured after 72 hrs by DCFDA staining-based flow cytometric analysis; format: functional, cell-based; summary of the method: as §4
[22] = tested on: SK-BR-3; experiment: Induction of ROS generation in human SK-BR-3 cells at 25 uM after 72 hrs by DCFDA staining-based flow cytometric analysis; format: functional, cell-based; summary of the method: as §4
[23] = tested on: MCF7; experiment: Induction of apoptosis in human MCF7 cells assessed as necrotic cells at 100 uM after 72 hrs by Annexin V-FITC/propidium iodide staining-based flow cytometric analysis (reference value: 1 to 5 %); format: functional
[24] = tested on: MCF7; experiment: Induction of apoptosis in human MCF7 cells transfected with siNMDA receptor assessed as early apoptotic cells at 100 uM after 72 hrs by Annexin V-FITC/propidium iodide staining-based flow cytometric analysis (reference value: 33 %); format: functional
[25] = tested on: SK-BR-3; experiment: Induction of mitochondrial membrane depolarization in human SK-BR-3 cells at 25 uM by JC1 staining based flow cytometric analysis; format: functional, cell-based
Summary of the method: (§6)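 Mitochondrial membrane potential (Δψm) in untreated versus treated cells (MCF-7 100 μM, SKBR3 25 μM), assessed by JC-1 staining.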

[26] = tested on: MCF7; experiment: Induction of apoptosis in human MCF7 cells transfected with siNMDA receptor assessed as late apoptotic cells at 100 uM after 72 hrs by Annexin V-FITC/propidium iodide staining-based flow cytometric analysis (reference value: 4 %); format: functional
[27] = tested on: MCF7; experiment: Induction of apoptosis in human MCF7 cells transfected with siNMDA receptor assessed as active caspase-3 level at 100 uM incubated for 72 hrs by Western blot analysis; format: functional, cell-based; summary of the method: as §2
[28] = tested on: SK-BR-3; experiment: Induction of apoptosis in human SK-BR-3 cells after 48 to 72 hrs by AnnexinV-FITC/PI staining based flow cytometric analysis; format: functional, cell-based; conditions: time hrs 48-72
[29] = tested on: SK-BR-3; experiment: Induction of apoptosis in human SK-BR-3 cells assessed as early apoptotic cells at 25 uM after 72 hrs by Annexin V-FITC/propidium iodide staining-based flow cytometric analysis (reference value: 1 to 9 %); format: functional
[30] = tested on: MCF7; experiment: Induction of ROS generation in human MCF7 cells at 100 uM after 72 hrs by DCFDA staining-based flow cytometric analysis; format: functional, cell-based; summary of the method: as §4
[31] = tested on: SK-BR-3; experiment: Induction of apoptosis in human SK-BR-3 cells transfected with siNMDA receptor assessed as active caspase-3 level at 25 uM incubated for 72 hrs by Western blot analysis; format: functional, cell-based; summary of the method: as §2
[32] = tested on: SK-BR-3; experiment: Induction of apoptosis in human SK-BR-3 cells assessed as early apoptotic cells at 25 uM after 48 hrs by Annexin V-FITC/propidium iodide staining-based flow cytometric analysis (reference value: 9 %); format: functional
[33] = tested on: SK-BR-3; experiment: Induction of apoptosis in human SK-BR-3 cells assessed as necrotic cells at 25 uM after 48 hrs by Annexin V-FITC/propidium iodide staining-based flow cytometric analysis (reference value: 2 %); format: functional
[34] = tested on: MCF7; experiment: Induction of apoptosis in human MCF7 cells assessed as early apoptotic cells at 100 uM after 48 hrs by Annexin V-FITC/propidium iodide staining-based flow cytometric analysis (reference value: 16 %); format: functional
[35] = tested on: MCF7; experiment: Induction of apoptosis in human MCF7 cells at 100 uM by AnnexinV-FITC/PI staining based flow cytometric analysis; format: functional, cell-based; conditions: time hrs 48-72, TDE = time-dependent effect
[36] = tested on: MCF7; experiment: Induction of mitochondrial membrane depolarization in human MCF7 cells at 100 uM by JC1 staining based flow cytometric analysis; format: functional, cell-based; summary of the method: as §6
[37] = tested on: SK-BR-3; experiment: Induction of apoptosis in human SK-BR-3 cells assessed as late apoptotic cells at 25 uM after 72 hrs by Annexin V-FITC/propidium iodide staining-based flow cytometric analysis (reference value: 1 to 3 %); format: functional
[38] = tested on: SK-BR-3; experiment: Induction of apoptosis in human SK-BR-3 cells assessed as late apoptotic cells at 25 uM after 48 hrs by Annexin V-FITC/propidium iodide staining-based flow cytometric analysis (reference value: 2 %); format: functional
[39] = tested on: SK-BR-3; experiment: Induction of apoptosis in human SK-BR-3 cells assessed as necrotic cells at 25 uM after 72 hrs by Annexin V-FITC/propidium iodide staining-based flow cytometric analysis (reference value: 1 to 3 %); format: functional
[40] = tested on: MCF7; experiment: Induction of apoptosis in human MCF7 cells assessed as necrotic cells at 100 uM after 48 hrs by Annexin V-FITC/propidium iodide staining-based flow cytometric analysis (reference value: 7 %); format: functional
[41] = tested on: MCF7; experiment: Induction of apoptosis in human MCF7 cells assessed as fold increase in cleavage of pro-caspase 3 at 100 uM incubated for 72 hrs by Western blot analysis relative to control; format: functional; summary of the method: as §5
[42] = tested on: SK-BR-3; experiment: Induction of apoptosis in human SK-BR-3 cells transfected with si-NMDA receptor assessed as necrotic cells at 25 uM after 72 hrs by Annexin V-FITC/propidium iodide staining-based flow cytometric analysis (reference value: 4 %); format: functional
[43] = tested on: SK-BR-3; experiment: Induction of apoptosis in human SK-BR-3 cells transfected with siNMDA receptor assessed as early apoptotic cells at 25 uM after 72 hrs by Annexin V-FITC/propidium iodide staining-based flow cytometric analysis (reference value: 35 %); format: functional

In the case of `NC[C@@H]1COCC(c2ccccc2)(c2ccccc2)O1`, the GI50 [1] is reported as 210 µM, the Activity [2] is reported as “Active” and the Activity [3] is reported as “Active”. For the same molecule, the permeability [4] was “Permeable”, the GI50 [5] was 66 µM and the Activity [6] was “Active”. For the same molecule, the Stabilty [7] was “Stable”, the Activity [8] was “Dose-dependent effect” and the GI50 [8] was 74 µM. The Activity [9] was “Active”, the Activity [10] was “Dose-dependent effect” and the GI50 [10] was 250 µM. The Ki [11] was 0.497 µM.
With `NC[C@H]1COCC(c2ccccc2)(c2ccccc2)O1` the Activity [12] was “Dose-dependent effect”, the Activity [13] was 7% and the Activity [14] was 16%. It also gave a GI50 [1] of 520 µM, an Activity [15] of 19% and an Activity [16] of 3%. For the same molecule, the Activity [17] was “inactive”, the Activity [18] was 8% and the Activity [19] was “Tde”. The “fold change (FC)” value [20] was 5.1, the Activity [21] was “inactive” and the Activity [22] was “Active”. The Activity [23] was 9%, the Activity [24] was 26% and the Activity [25] was “inactive”. For the same molecule, the permeability [4] was “Permeable”, the GI50 [5] was 57 µM and the Activity [26] was 5%. The Activity [27] was “inactive”, the Activity [28] was “Dose-dependent effect” and the Stabilty [7] was “Stable”. The Activity [29] was 11%, the Activity [30] was “Active” and the Activity [31] was “inactive”. The Activity [32] was 19%, the Activity [33] was 4% and the Activity [34] was 26%. For the same molecule, the Activity [8] was “Dose-dependent effect”, the GI50 [8] was 23 µM and the Activity [10] was “Dose-dependent effect”. For the same molecule, the GI50 [10] was 99 µM, the Activity [35] was “Tde” and the Activity [36] was “inactive”. It also gave an Activity [37] of 15%, an Activity [38] of 5% and an Activity [39] of 17%. The Activity [40] was 8%, the Ki [11] was over 10 µM and the “fold change (FC)” value [41] was 3.2. For the same molecule, the Activity [42] was 8% and the Activity [43] was 24%.
